Tests used:
[1] = target: Vascular endothelial growth factor receptor 2 (Homo sapiens, UniProt P35968); experiment: Inhibition of human vascular endothelial growth factor receptor 2
[2] = target: Cyclin-dependent kinase 1 (Homo sapiens, UniProt P06493); experiment: Inhibition of human cyclin-dependent kinase 1
HeLa = experiment: Inhibitory concentration against Proliferation of HeLa cells (cervical adenocarcinoma); assay type: functional, cell-based; conditions: Homo sapiens
Summary of the method: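 HeLa cells grown in MEM with 0.1 mM nonessential amino acids, 1 mM pyruvate, 2 mM L-glutamine and 10% FCS at 37 °C, 5% CO2. Seeded in scintillating microplates in complete medium and incubated 24 h. Compound added for 24 h, then 0.2 µCi methyl-[14C]thymidine per well for a further 24 h.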

Casein kinase II = Casein kinase II (Homo sapiens, UniProt P19784+P67870+P68400); experiment: Inhibition of casein kinase II; assay type: protein-complex assay
[3] = target: cAMP-dependent protein kinase (PKA) (Homo sapiens, UniProt P22694+P17612+P22612); experiment: Inhibition of protein kinase A; assay type: protein assay
[4] = target: Protein kinase C gamma type (Homo sapiens, UniProt P05129); experiment: Inhibition of protein kinase C gamma
[5] = target: Vascular endothelial growth factor receptor (Homo sapiens, UniProt P17948+P35916+P35968); experiment: Inhibition of VEGF-stimulated human umbilical vein endothelial cell proliferation; assay type: functional, cell-based
Summary of the method: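 HUVEC trypsinized and seeded in F-12K with 0.2% heat-inactivated FBS, stimulated with 2 ng/well VEGF with or without compound. BrdU added 24 h after VEGF, then incubated another 20-24 h. Incorporation read by BrdU cell-proliferation ELISA.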

[6] = target: Fibroblast growth factor receptor 2 (Homo sapiens, UniProt P21802); experiment: Inhibition of fibroblast growth factor receptor 2
[7] = target: Mitogen-activated protein kinase 1 (Homo sapiens, UniProt P28482); experiment: Inhibition of mitogen activated protein kinase (ERK2)
[8] = target: Cyclin-dependent kinase 4 (Homo sapiens, UniProt P11802); experiment: Inhibition of cyclin-dependent kinase 4
[9] = target: Protein kinase C beta type (Homo sapiens, UniProt P05771); experiment: Inhibition of protein kinase C beta 2
Sequence of Protein kinase C beta type (P05771 whole entry): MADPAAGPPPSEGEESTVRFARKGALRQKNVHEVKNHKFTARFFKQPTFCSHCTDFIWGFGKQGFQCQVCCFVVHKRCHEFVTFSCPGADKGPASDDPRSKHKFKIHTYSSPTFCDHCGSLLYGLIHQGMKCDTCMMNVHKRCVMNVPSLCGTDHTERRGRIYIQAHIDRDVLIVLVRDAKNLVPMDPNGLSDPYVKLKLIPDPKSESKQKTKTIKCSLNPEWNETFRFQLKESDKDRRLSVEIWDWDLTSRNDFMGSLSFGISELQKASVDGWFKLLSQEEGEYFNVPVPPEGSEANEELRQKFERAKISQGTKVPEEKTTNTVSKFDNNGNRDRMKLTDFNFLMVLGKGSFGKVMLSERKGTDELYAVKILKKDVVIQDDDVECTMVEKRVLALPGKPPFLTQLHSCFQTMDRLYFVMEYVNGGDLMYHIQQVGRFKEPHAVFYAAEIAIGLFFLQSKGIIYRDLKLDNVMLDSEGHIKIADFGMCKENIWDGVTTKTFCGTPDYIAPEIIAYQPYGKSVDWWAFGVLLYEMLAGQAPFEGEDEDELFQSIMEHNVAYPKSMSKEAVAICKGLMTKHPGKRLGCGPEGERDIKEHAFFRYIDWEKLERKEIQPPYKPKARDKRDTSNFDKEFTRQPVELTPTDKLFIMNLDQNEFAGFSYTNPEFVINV

Sequence of Vascular endothelial growth factor receptor 2 (P35968 whole entry): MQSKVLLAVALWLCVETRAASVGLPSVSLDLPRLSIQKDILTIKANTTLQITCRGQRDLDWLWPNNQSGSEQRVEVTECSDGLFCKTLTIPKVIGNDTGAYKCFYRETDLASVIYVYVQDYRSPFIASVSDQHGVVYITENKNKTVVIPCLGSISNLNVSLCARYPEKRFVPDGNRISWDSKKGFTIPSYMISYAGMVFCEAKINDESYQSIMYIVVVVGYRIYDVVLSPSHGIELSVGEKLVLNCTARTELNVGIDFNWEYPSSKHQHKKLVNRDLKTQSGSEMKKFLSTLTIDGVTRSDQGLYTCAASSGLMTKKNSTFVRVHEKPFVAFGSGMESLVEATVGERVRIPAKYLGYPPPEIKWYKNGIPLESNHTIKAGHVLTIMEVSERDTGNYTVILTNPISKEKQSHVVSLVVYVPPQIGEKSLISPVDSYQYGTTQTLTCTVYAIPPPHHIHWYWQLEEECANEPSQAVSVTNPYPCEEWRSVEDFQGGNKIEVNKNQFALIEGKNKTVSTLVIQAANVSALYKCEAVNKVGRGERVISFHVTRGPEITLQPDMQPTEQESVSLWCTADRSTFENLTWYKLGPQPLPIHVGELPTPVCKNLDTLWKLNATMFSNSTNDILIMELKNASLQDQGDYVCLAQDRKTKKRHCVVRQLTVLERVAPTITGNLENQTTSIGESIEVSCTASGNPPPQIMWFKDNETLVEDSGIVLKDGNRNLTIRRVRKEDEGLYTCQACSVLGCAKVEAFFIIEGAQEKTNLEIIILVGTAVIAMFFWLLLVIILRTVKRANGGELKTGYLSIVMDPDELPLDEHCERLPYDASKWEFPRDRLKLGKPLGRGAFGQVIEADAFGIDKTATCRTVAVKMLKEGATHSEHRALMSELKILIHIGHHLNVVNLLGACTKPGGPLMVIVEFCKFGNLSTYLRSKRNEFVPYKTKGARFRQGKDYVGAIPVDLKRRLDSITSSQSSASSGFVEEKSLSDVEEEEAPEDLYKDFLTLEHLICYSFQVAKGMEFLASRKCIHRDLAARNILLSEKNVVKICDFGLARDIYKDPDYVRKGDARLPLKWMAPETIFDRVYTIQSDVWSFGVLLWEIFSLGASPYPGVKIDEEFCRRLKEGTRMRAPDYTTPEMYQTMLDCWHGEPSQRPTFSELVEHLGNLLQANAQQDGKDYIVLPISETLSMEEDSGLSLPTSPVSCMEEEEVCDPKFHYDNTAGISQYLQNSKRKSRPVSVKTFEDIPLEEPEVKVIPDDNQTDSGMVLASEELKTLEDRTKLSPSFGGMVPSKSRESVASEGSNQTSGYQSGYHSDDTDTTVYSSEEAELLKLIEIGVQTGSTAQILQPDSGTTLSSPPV
Sequence of Cyclin-dependent kinase 1 (P06493 whole entry): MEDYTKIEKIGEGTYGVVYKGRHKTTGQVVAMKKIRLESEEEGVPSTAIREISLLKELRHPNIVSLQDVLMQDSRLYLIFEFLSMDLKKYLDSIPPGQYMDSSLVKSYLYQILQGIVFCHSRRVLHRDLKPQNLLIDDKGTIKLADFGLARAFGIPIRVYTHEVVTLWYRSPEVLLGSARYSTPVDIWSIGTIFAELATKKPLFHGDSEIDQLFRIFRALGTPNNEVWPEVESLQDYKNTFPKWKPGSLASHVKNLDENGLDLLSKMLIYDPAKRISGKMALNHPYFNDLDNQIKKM
Sequence of Casein kinase II (P67870 whole entry): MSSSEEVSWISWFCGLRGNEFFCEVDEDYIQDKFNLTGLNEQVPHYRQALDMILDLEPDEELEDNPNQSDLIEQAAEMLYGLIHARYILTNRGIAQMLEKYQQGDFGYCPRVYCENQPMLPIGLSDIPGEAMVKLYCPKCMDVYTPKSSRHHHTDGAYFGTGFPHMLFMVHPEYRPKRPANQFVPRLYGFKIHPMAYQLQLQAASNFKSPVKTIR
Sequence of Casein kinase II (P68400 whole entry): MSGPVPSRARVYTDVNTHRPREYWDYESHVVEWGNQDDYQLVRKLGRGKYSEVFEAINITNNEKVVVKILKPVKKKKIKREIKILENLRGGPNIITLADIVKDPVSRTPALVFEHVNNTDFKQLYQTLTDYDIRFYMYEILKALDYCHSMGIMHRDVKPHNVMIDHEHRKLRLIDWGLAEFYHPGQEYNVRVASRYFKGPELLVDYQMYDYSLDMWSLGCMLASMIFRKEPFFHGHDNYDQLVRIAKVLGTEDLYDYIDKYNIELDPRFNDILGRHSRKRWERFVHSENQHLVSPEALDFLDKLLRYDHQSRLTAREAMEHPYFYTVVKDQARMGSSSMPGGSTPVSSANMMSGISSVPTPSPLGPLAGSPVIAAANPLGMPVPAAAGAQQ
Sequence of Casein kinase II (P19784 whole entry): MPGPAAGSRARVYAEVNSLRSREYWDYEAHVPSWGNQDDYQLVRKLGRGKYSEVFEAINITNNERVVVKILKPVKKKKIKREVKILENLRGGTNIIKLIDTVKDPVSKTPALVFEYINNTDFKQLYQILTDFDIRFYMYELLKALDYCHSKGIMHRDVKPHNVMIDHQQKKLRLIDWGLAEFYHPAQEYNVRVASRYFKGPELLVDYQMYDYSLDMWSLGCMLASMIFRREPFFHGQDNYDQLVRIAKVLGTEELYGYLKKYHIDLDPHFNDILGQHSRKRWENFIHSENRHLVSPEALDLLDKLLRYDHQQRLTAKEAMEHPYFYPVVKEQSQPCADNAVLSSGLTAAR
Sequence of Cyclin-dependent kinase 4 (P11802 whole entry): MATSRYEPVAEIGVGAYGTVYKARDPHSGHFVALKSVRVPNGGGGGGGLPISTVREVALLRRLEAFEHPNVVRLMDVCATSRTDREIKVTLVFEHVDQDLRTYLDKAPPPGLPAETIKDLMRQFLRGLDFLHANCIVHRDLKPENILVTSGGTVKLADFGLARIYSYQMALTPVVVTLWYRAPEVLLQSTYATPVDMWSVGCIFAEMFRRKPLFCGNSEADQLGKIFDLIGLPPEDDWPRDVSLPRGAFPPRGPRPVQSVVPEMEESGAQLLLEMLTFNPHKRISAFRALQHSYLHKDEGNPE
Sequence of Mitogen-activated protein kinase 1 (P28482 whole entry): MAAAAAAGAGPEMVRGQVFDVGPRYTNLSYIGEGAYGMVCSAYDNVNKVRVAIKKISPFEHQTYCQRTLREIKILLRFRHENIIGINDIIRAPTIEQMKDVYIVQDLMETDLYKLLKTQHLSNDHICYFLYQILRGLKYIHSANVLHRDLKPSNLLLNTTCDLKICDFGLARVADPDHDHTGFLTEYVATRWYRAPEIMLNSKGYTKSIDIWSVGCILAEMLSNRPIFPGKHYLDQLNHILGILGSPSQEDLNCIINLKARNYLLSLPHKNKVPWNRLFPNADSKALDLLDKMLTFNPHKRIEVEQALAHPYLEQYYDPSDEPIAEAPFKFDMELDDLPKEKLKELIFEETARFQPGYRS

Row | IC50 [1] | IC50 [2] | SMILES | further results
1 | > 10 µM | > 10 µM | OCCCNc1cccc(-c2cncc(Nc3cccc(Cl)c3)n2)n1 | 
2 | > 10 µM | > 10 µM | OCCCNc1ccc(-c2ncncc2Nc2cccc(Cl)c2)cn1 | 
3 | > 10 µM | > 10 µM | OCCCNc1cncc(-c2ncc(Nc3cccc(Cl)c3)cn2)c1 | 
4 | 0.5 µM | 0.5 µM | OCCCNc1cc(-c2cncc(Nc3cccc(Cl)c3)n2)ccn1 | 
5 | 2.11 µM | > 10 µM | OCCCNc1ncc(-c2cncc(Nc3cccc(Cl)c3)n2)o1 | 
6 |  | 0.017 µM | OCCCNc1cc(-c2ccnc(Nc3cccc(Cl)c3)n2)ccn1 | 
7 | 0.084 µM |  | OCCCNc1cncc(-c2cncc(Nc3cccc(Cl)c3)n2)c1 | IC50 (HeLa): > 10 µM; IC50 (Casein kinase II): > 10 µM; IC50 [3]: > 10 µM; IC50 [4]: > 10 µM; IC50 [5]: 0.005 µM; IC50 [6]: 0.21 µM; IC50 [7]: > 10 µM; IC50 [8]: > 10 µM; IC50 [9]: > 10 µM
8 | 0.708 µM | 8.08 µM | OCCCNc1ncc(-c2cncc(Nc3cccc(Cl)c3)n2)s1 | 
9 | 0.497 µM | > 10 µM | OCCCNc1cncc(-c2cncc(Nc3cccc(Cl)c3)n2)n1 | 
10 | > 10 µM | > 10 µM | OCCCNc1ccc(-c2cncc(Nc3cccc(Cl)c3)n2)nc1 | 
11 | 0.761 µM | 2.22 µM | OCCCNc1cnccc1-c1cncc(Nc2cccc(Cl)c2)n1 | 
12 | > 10 µM | > 10 µM | OCCCNc1cncc(-c2cnc(Nc3cccc(Cl)c3)cn2)c1 | 
13 | > 10 µM | 2.4 µM | OCCCNc1cncc(-c2cc(Nc3cccc(Cl)c3)ncn2)c1 | 
